Data set [1] concerns Mus musculus. As to the kind of experiment: In vivo inhibition of KDR in mouse assessed as estradiol-induced uterine edema up to 30 mg/kg, po. Format: functional, organism-based. The arrangement: dose 30 mg/kg. In outline:
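Estradiol-induced uterine edema model in mice, a readout of acute in vivo KDR activity. Compound is given orally and ED50 is reported in mg/kg po. Procedure follows the cited reference.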

The nature of data set [2]: Clearance in CD1 (ICR) mouse at 3 mg/kg, iv. Format: ADME, organism-based. On the set-up: dose 3 mg/kg, route intravenous. The conditions noted are these: in vivo.
The target of data set [3] is T1, Aurora kinase B (Homo sapiens, UniProt Q96GD4). The conditions noted are these: NCI-H1229.
Data set [4] in a line: Half life in CD1 (ICR) mouse at 3 mg/kg, iv. Format: ADME, organism-based. On the set-up: dose 3 mg/kg, route intravenous. The conditions noted are these: in vivo.
A short description of data set [5]: Volume of distribution in CD1 (ICR) mouse at 3 mg/kg, iv. Format: ADME, organism-based. On the set-up: dose 3 mg/kg, route intravenous. The conditions noted are these: in vivo.
A short description of data set [6]: Oral bioavailability in CD1 (ICR) mouse at 10 mg/kg. The data set is classed as ADME, organism-based. The conditions noted are these: in vivo.
The nature of data set [7]: AUC in CD1 (ICR) mouse at 10 mg/kg, po. Format: ADME, organism-based. On the set-up: dose 10 mg/kg, route oral. The conditions noted are these: plasma.
Data set [8] can be described thus: Protein binding in mouse. The data set is classed as ADME, organism-based. The conditions noted are these: plasma, read-out: PB.
Data set [9] deals with Mus musculus. As to the kind of experiment: In vivo inhibition of KDR in po dosed mouse assessed as estradiol-induced uterine edema. Format: functional.
A short description of data set [10]: Plasma clearance in rat. Format: ADME, organism-based.
Data set [11] is filed under the species Canis familiaris. In words: Cardiotoxicity in dog assessed as QT prolongation time at 117 uM plasma concentration. Format: toxicity, organism-based, Canis lupus familiaris.
Data set [12] can be described thus: Plasma clearance in dog. Format: ADME, organism-based, Canis lupus familiaris.
For data set [13], the species on record is Canis familiaris. As to the kind of experiment: Cardiotoxicity in dog assessed as QT prolongation time at 32.1 uM plasma concentration. The data set is classed as toxicity, organism-based, Canis lupus familiaris.
Data set [14] can be described thus: Volume of distribution at steady state in mouse. Format: ADME, organism-based. The conditions noted are these: in vivo, read-out: Vdss.
Data set [15] is described as follows: Protein binding in rat. The conditions noted are these: plasma, read-out: PB. The data set is classed as ADME, organism-based.
Data set [16] addresses T2, Cytochrome P450 3A4 (Homo sapiens, UniProt P08684). In words: Inhibition of CYP3A4. The data set is classed as ADME.
Data set [17] is described as follows: Protein binding in dog. The conditions noted are these: plasma, read-out: PB. The data set is classed as ADME, organism-based, Canis lupus familiaris.
A short description of data set [18]: Half life in rat. Format: ADME, organism-based. The conditions noted are these: in vivo.
Data set [19] in a line: Aqueous solubility of the compound. The data set is classed as physicochemical. The conditions noted are these: buffer. Put shortly:
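Aqueous solubility was measured across the physiological pH range.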

In data set [20] the target is T2, Cytochrome P450 3A4. In words: Inhibition of CYP3A4 up to 10 uM. The data set is classed as ADME.
Data set [21] is described as follows: Half life in mouse. The conditions noted are these: in vivo. Format: ADME, organism-based.
Data set [22] is described as follows: Lipophilicity, log D of the compound at pH 7. The conditions noted are these: buffer. The data set is classed as physicochemical.
Data set [23] is described as follows: Volume of distribution at steady state in rat. The data set is classed as ADME, organism-based. The conditions noted are these: in vivo, read-out: Vdss.
The target of data set [24] is Voltage-gated inwardly rectifying potassium channel KCNH2 (Homo sapiens, UniProt Q12809). As to the kind of experiment: Inhibition of human Erg by patch clamp assay in absence of plasma protein.
Data set [25] can be described thus: Half life in dog. Format: ADME, organism-based, Canis lupus familiaris. The conditions noted are these: in vivo.
Data set [26] can be described thus: Plasma clearance in mouse. The data set is classed as ADME, organism-based.
Data set [27] in a line: Volume of distribution at steady state in dog. Format: ADME, organism-based, Canis lupus familiaris. The conditions noted are these: in vivo, read-out: Vdss.
The target in data set [28] is T1, Aurora kinase B. In words: Inhibition of Aurora B using 1 mM ATP by HTRF assay.
The subject of data set [29] is HT-1080. In words: Antitumor activity against human HT1080 cells xenografted in mouse assessed as tumor growth inhibition at 10 mg/kg, po qd. The data set is classed as functional. The conditions noted are these: read-out: GI.
Data set [30] concerns the target T2, Cytochrome P450 3A4. As to the kind of experiment: Inhibition of CYP3A4 preincubated for 15 mins. The data set is classed as ADME.

The results in this text go back to ChEMBL document CHEMBL2021801, “Thienopyridine ureas as dual inhibitors of the VEGF and Aurora kinase families” (Bioorg Med Chem Lett, 2012).

The structures appear in SMILES notation. The source made the active and inactive calls. The rule behind the calls is not given here.

T2 sequence (P08684 whole entry): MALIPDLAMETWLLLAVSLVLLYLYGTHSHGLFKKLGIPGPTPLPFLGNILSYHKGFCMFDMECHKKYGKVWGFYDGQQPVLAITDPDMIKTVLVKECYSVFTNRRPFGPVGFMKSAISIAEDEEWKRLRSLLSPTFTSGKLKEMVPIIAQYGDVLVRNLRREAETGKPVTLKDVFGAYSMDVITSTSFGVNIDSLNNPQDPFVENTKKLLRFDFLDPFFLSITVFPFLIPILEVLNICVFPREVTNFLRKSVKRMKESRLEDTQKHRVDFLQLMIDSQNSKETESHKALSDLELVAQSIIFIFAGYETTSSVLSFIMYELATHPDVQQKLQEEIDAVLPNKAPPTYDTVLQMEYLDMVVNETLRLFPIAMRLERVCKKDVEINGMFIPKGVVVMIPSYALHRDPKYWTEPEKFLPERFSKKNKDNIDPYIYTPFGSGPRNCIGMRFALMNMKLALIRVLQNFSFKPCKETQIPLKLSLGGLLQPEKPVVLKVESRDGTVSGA
T1 sequence (Q96GD4 whole entry): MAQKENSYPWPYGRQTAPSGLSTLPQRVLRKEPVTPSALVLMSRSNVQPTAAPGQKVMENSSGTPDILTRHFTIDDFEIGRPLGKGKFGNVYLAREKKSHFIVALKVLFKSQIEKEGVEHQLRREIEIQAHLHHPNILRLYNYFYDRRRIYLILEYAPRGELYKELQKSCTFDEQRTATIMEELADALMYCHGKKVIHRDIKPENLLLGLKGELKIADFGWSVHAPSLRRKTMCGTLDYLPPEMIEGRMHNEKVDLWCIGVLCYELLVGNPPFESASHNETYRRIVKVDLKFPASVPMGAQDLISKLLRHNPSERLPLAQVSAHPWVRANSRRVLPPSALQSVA
Sequence of Voltage-gated inwardly rectifying potassium channel KCNH2 (Q12809 whole entry): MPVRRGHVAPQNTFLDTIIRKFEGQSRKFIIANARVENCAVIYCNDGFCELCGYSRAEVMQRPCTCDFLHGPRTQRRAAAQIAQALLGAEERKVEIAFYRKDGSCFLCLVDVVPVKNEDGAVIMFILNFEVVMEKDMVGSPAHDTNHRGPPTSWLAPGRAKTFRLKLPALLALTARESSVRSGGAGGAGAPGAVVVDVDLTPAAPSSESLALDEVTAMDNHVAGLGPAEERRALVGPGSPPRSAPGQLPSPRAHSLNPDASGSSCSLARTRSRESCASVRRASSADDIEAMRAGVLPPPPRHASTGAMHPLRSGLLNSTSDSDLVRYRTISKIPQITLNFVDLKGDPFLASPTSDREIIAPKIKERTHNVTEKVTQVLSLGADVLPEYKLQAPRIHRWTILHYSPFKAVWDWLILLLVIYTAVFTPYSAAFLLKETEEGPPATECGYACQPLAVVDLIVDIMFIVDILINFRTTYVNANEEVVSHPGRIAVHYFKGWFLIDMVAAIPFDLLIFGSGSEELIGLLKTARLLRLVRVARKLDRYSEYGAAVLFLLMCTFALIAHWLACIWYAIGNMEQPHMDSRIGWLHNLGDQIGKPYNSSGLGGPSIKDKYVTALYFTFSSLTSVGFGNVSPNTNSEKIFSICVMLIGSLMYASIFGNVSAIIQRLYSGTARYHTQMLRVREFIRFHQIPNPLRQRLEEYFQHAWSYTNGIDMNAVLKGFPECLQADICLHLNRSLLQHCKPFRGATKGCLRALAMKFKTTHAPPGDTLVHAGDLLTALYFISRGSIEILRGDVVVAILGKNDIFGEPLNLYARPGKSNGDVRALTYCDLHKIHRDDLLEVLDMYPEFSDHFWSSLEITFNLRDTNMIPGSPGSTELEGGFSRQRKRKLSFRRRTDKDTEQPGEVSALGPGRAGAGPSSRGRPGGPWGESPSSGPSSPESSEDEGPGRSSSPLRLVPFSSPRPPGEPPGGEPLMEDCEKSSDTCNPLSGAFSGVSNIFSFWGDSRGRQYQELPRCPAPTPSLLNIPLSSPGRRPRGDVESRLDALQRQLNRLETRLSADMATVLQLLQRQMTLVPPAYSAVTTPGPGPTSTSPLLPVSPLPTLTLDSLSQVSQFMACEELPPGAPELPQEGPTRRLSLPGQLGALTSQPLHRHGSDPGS

Take `Cc1cccc(NC(=O)Nc2ccc(-c3csc4ccnc(N)c34)cc2)c1`: the result in [1] was inactive. The compound further showed a clearance in [2] of 66.7 mL/min/kg. The EC15 in data set [3] is 4140 nM. In addition, the half-life in data set [4] is 0.3 h. This compound also gave a Vd in data set [5] of 1.7 L/kg. Besides, the bioavailability in data set [6] was 18%. In data set [7], this compound displayed an AUC of 450 ng·h/mL.
Consider `Nc1ncc(-c2cnn(CCO)c2)c2scc(-c3ccc(NC(=O)Nc4cccc(F)c4)cc3)c12` [ILORASERTIB], for which the fraction unbound in data set [8], in data set [15] and in data set [17] was below 0.01 in each case. The ED50 in data set [9] turned out to be 3.2 mg/kg. Also, the clearance in data set [10] was below 5 mL/min/kg; in data set [12], below 5 mL/min/kg; in data set [2], 5 mL/min/kg; in data set [26], below 5 mL/min/kg. Further, the Time in data set [11] is on record as 25 ms; in data set [13], 11 ms. For the same compound, the Vd in [14] is 0.4 L/kg; in [5], 1.7 L/kg; in data set [23], 0.4 L/kg; in data set [27] it was 0.4 L/kg. Further, the IC50 was above 30000 nM in data set [16] and 1000 nM in data set [24]. The compound further had an EC15 in data set [3] of 12 nM. For the same compound, the half-life is 4.7 h in [4], 4 h in data set [18], 4 h in [21] and 4 h in data set [25]. The same compound had a solubility in data set [19] below 78 µM. Besides, in data set [20], the “inhibition (INH)” value is listed as below 20%. For the same compound, the bioavailability in [6] was determined as 47%. This compound also showed a logD in [22] of 4.5. The AUC in data set [7] was 18600 ng·h/mL.
Regarding `Cn1cc(-c2cnc(N)c3c(-c4ccc(NC(=O)Nc5cccc(F)c5)cc4)csc23)cn1`, in data set [9], the ED50 was determined as 0.3 mg/kg. The IC50 is 7900 nM in data set [16], 9 nM in data set [28] and 2700 nM in data set [30]. In data set [2], this compound had a clearance of 3.33 mL/min/kg. The compound further displayed an EC15 in [3] of 6 nM. In data set [4], the half-life was 3.6 h. Also, the Vd in data set [5] was found to be 0.9 L/kg. In data set [6], this compound came in with a bioavailability of 78%. In addition, the inhibition in vivo at 10 mg/kg in [29] is above 70%. In addition, in data set [7], the AUC came to 44000 ng·h/mL.
